In paper PMC3822732 (Journal of Cellular and Molecular Medicine, 2009):
Like-named read-outs stand apart in the source and are kept apart here.

Columns and labels:
LRP-1 = conditions: read-out: Affinity for LRP-1; in other cell types; cited from earlier work
LRP-1 (Homo sapiens) [1] = target: LRP-1 (Homo sapiens) (UniProt Q07954); conditions: cited from earlier work
RBE4 cells = assay: [125I]-Angiopep-2 uptake assay in brain endothelial cells; assay type: cell-based, rat; conditions: [125I]-Angiopep-2 100 nM; poly-L-lysine 350 μg/ml, protamine 40 μg/ml
Outline: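 RBE4 brain endothelial cells were grown on collagen I in α-MEM/Ham's F-12 (1:1) with 10% heat-inactivated FCS, G418 and bFGF, seeded at 5 × 10⁴ cells/well and fed 3 days. Subconfluent cells in Ringer/HEPES pH 7.4 took up the tracer for 2 min at 37°C with a polycation, ± unlabelled peptide. Cells were lysed in 0.3 M NaOH and gamma counted, with unlabelled-cell background subtracted, in quadruplicate.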

LRP-1 (Homo sapiens) [2] = target: LRP-1 (Homo sapiens) (UniProt Q07954); conditions: cited from earlier work; remark: listed apart in the source
[3] = test system: bovine brain capillary endothelial cell monolayers; conditions: cited from earlier work
[4] = cited from earlier work
endothelial cells = assay: Endothelial cells exposed to Angiopep-2; assay type: cell-based; conditions: data not shown
[5] = after in situ perfusion; cited from earlier work
[6] = in situ brain perfusion; cited from earlier work
[7] = Immunohistochemical detection of Angiopep-2 in brain with anti-Angiopep-2 pAb; conditions: mice, 20 mg/kg tail vein, 60 min uptake, cold saline perfusion

LRP-1 (Homo sapiens), sequence (Q07954 20-4544): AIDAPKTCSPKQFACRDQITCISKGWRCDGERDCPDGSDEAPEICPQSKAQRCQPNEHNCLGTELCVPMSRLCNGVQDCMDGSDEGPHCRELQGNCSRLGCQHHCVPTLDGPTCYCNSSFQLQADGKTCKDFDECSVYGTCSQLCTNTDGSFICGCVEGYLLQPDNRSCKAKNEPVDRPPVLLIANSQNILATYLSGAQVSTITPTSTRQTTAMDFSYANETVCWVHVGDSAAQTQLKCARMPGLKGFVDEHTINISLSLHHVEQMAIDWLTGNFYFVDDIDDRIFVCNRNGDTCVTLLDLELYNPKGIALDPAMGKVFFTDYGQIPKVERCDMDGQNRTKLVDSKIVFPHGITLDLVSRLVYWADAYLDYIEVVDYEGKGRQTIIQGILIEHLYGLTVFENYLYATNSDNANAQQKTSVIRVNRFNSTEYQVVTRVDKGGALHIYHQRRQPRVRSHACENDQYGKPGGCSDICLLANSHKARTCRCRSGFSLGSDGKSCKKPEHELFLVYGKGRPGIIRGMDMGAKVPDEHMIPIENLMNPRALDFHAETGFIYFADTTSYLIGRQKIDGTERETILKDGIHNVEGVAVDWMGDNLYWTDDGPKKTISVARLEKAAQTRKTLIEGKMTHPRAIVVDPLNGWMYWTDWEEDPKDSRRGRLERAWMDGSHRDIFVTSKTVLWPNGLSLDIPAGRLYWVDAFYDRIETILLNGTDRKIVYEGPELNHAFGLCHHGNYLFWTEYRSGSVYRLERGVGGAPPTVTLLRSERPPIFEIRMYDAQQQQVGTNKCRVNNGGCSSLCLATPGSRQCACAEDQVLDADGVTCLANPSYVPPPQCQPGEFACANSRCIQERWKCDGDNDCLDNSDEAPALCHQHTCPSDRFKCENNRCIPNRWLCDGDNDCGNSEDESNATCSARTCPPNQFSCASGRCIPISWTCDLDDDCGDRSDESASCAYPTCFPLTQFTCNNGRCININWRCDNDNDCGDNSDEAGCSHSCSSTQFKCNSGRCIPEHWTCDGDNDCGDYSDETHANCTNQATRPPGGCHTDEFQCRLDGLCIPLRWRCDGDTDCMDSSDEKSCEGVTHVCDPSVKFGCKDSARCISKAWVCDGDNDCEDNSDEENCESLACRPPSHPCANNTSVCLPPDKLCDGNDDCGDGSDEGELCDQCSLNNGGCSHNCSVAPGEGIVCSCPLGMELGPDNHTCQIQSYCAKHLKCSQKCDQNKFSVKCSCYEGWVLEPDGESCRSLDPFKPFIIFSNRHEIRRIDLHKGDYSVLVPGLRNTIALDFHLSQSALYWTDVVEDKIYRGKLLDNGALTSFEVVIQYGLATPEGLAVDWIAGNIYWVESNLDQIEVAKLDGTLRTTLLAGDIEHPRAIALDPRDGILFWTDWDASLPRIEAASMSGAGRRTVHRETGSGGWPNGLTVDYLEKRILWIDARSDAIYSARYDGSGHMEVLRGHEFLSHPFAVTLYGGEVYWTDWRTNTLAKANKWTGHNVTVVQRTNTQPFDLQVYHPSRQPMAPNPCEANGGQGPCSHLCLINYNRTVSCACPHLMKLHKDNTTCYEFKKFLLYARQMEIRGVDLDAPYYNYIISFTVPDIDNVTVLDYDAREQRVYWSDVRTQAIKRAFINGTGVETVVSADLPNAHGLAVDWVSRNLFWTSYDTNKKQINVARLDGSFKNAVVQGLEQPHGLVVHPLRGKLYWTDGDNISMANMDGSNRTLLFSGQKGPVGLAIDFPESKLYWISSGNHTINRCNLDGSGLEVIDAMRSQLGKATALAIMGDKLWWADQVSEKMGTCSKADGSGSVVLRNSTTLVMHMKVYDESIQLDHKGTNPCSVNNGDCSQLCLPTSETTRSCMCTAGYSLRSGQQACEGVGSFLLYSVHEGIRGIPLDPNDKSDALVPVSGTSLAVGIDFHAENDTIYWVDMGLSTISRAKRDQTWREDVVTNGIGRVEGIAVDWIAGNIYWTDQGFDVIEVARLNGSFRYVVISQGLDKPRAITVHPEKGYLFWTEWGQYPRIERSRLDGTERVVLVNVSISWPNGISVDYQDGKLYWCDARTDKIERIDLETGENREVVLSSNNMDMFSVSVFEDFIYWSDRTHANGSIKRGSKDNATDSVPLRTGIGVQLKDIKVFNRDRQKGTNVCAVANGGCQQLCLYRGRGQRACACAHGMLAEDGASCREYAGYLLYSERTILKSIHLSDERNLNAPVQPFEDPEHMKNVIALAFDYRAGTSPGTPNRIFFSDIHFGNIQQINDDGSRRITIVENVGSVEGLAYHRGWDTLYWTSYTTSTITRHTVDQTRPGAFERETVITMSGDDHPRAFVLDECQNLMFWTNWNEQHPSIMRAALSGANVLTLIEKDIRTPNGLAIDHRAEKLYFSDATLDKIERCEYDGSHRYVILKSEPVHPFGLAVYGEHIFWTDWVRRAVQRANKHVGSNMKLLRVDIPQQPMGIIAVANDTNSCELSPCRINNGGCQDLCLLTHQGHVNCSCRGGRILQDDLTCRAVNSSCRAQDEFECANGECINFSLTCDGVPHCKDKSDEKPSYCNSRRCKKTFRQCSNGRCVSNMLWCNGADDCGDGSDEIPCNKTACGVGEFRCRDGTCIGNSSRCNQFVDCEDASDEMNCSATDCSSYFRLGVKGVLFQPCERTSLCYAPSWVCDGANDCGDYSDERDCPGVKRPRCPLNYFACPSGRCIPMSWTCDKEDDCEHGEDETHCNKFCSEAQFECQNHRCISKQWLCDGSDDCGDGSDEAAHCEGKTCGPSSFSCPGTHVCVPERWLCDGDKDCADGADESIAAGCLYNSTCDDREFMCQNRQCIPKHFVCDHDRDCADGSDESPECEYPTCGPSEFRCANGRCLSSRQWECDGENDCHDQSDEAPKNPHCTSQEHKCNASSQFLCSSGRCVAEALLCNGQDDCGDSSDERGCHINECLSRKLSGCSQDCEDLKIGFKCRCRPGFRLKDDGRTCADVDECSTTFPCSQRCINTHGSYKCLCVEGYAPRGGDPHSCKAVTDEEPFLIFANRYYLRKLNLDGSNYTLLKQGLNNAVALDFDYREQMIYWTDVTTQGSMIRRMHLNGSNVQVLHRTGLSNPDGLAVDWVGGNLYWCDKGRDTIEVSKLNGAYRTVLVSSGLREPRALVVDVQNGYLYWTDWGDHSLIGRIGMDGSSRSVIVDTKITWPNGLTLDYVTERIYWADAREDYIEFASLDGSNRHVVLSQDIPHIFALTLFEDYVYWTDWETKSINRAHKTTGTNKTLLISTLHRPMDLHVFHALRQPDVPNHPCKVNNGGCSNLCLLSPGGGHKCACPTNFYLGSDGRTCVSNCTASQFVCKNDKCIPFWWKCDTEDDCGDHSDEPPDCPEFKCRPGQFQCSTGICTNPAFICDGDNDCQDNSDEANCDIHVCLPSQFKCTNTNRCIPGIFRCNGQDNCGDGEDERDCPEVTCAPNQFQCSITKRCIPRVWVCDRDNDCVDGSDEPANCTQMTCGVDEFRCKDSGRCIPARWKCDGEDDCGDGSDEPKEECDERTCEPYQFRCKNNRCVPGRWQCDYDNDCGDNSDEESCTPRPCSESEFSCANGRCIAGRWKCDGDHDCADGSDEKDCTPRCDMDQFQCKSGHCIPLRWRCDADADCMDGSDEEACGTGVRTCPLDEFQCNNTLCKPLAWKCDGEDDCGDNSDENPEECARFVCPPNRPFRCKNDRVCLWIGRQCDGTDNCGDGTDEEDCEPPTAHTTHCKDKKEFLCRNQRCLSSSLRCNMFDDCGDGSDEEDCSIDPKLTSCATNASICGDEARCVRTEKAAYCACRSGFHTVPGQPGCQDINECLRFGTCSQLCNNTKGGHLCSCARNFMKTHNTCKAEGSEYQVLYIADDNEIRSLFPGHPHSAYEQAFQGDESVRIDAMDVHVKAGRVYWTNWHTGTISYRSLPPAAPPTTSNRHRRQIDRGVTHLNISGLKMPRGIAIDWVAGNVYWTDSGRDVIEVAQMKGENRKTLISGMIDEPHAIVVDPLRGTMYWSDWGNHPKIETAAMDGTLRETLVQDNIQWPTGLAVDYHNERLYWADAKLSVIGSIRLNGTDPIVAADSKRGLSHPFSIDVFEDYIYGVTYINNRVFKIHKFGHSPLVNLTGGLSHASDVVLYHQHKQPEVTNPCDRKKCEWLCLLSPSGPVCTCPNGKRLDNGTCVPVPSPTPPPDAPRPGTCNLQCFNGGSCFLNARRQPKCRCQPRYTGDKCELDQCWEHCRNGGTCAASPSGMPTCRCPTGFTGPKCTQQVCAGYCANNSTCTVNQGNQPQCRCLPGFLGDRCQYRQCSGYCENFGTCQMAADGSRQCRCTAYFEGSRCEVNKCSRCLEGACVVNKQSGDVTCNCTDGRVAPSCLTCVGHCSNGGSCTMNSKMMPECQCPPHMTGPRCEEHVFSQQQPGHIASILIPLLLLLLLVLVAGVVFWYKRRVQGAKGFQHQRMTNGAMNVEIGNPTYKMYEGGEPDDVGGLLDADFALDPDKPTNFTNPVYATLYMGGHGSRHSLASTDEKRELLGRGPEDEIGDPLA
receptor-associated protein (RAP), sequence (P30533 35-357): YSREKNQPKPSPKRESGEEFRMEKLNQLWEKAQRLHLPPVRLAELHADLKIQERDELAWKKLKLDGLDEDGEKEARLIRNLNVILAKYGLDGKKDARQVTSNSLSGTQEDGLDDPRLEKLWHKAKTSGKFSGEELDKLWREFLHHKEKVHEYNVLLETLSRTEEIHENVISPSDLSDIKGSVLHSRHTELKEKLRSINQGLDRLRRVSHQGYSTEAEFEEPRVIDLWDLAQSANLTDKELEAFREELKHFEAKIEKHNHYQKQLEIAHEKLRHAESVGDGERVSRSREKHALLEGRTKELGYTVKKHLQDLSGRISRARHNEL

Substance: α2-macroglobulin: LRP-1 ligand
- Kd (LRP-1): ~2 nM

Substance: α2-macroglobulin (from UniProt P01023)
- Kd (LRP-1 (Homo sapiens) [1]): 2 nM

Substance: poly-L-lysine
- Inhibition of [125I]-Angiopep-2 uptake into RBE4 cells (RBE4 cells): 69%

Substance: receptor-associated protein (RAP) (from UniProt P30533)
- Kd (LRP-1 (Homo sapiens) [2]): 2 nM

Substance: TFFYGGSRGRRNNFRTEEY [Angiopep-7]
- In vitro BBB transcytosis [3]: did not exhibit in vitro transcytosis

Substance: RAP: receptor-associated protein, an LRP ligand
- Kd (LRP-1): ~2 nM

Substance: Cy5.5
- Passage of free dye across the BBB [4]: does not cross the BBB

Substance: poly-L-glutamine
- Inhibition of [125I]-Angiopep-2 uptake into RBE4 cells (RBE4 cells): unaffected

Substance: protamine
- Inhibition of [125I]-Angiopep-2 uptake into RBE4 cells (RBE4 cells): 79%

Substance: TFFYGGSRGKRNNFKTEEY [Angiopep-2]
- Effect of exposure to Angiopep-2 on endothelial cells (endothelial cells): unaffected
- Apparent distribution volume in brain parenchyma vs transferrin [5]: greater apparent distribution volume in brain parenchyma than transferrin
- Permeability of the BBB to inulin in the presence of Angiopep-2 [6]: unaffected
- In vitro BBB transcytosis [3]: high BBB transcytosis in vitro
- Immunohistochemical detection in brain after IV bolus injection [7]: present in the brain parenchyma
